Measured values: ChEMBL document CHEMBL1122347, “synthesis and antihypertensive activity of 2-sulfonamido- and 2-sulfamido-1,3,4,6,7,11b alpha-hexahydro-2H-benzo[a]quinolizines” (1983)
Several values for one entry are separate records, joined by “and”; a condition that tells them apart may be missing. Equal entries are not always repeated. Activity calls are given as the source filed them. No cut-off for these calls is given here.

What was measured:
[1] = system: Rattus norvegicus; assay: Antihypertensive activity in DOCA/saline rat dosed at 50 mg/kg, administered perorally expressed as percent fall in blood pressure after 2 h; NS is not significant; type: functional, organism-based; set-up: dose 50 mg/kg
In short: (§1)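 Hypertensive rats were kept only if systolic pressure was at least 155 mmHg, in groups of four. They were dosed orally in 0.5% (hydroxypropyl)methylcellulose/0.9% saline vehicle (10 mL/kg), with a vehicle-alone control. Systolic pressure was measured by tail-cuff with a pneumatic pulse transducer in 37 °C housing before dosing and at 2, 6 and 24 h. Heart rate was taken from pulse traces. Means ± SE; ANOVA against control, p > 0.05 nonsignificant.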

[2] = system: Rattus norvegicus; assay: Antihypertensive activity in DOCA/saline rat dosed at 50 mg/kg, administered perorally expressed as percent fall in blood pressure after 6 h; NS is not significant; type: functional, organism-based; set-up: dose 50 mg/kg; in short: as §1
[3] = system: Rattus norvegicus; assay: (§2) Antihypertensive activity in DOCA/saline rat dosed at 50 mg/kg, administered perorally expressed as percent rise in heart rate after 2 h; NS is not significant; type: functional, organism-based; set-up: dose 50 mg/kg; in short: as §1
[4] = system: Rattus norvegicus; assay: Antihypertensive activity in DOCA/saline rat dosed at 50 mg/kg, administered perorally expressed as percent rise in heart rate after 6 h; NS is not significant; type: functional, organism-based; set-up: dose 50 mg/kg; in short: as §1
[5] = system: Rattus norvegicus; assay: Antihypertensive activity in DOCA/saline rat dosed at 50 mg/kg, administered perorally expressed as percent fall in blood pressure after 2 h; type: functional; details: route oral; in short: as §1
[6] = species: Rattus norvegicus; details: 2 mg/kg
[7] = species: Rattus norvegicus; details: Heart, 2 mg/kg
[8] = system: Rattus norvegicus; assay: Antihypertensive activity in DOCA/saline rat dosed at 50 mg/kg, administered perorally expressed as percent fall in blood pressure after 6 h; type: functional; details: route oral; in short: as §1
[9] = system: Rattus norvegicus; assay: Antihypertensive activity in DOCA/saline rat dosed at 50 mg/kg, administered perorally expressed as percent rise in heart rate after 2 h; type: functional; details: route oral; in short: as §1
[10] = system: Rattus norvegicus; assay: Antihypertensive activity in DOCA/saline rat dosed at 25 mg/kg, administered perorally expressed as percent fall in blood pressure after 6 h; NS is not significant; type: functional, organism-based; set-up: dose 25 mg/kg; in short: as §1
[11] = system: Rattus norvegicus; assay: Antihypertensive activity in DOCA/saline rat dosed at 25 mg/kg, administered perorally expressed as percent fall in blood pressure after 2 h; NS is not significant; type: functional, organism-based; set-up: dose 25 mg/kg; in short: as §1
[12] = system: Rattus norvegicus; assay: Antihypertensive activity in DOCA/saline rat dosed at 25 mg/kg, administered perorally expressed as percent rise in heart rate after 2 h; NS is not significant; type: functional, organism-based; set-up: dose 25 mg/kg; in short: as §1
[13] = system: Rattus norvegicus; assay: Antihypertensive activity in DOCA/saline rat dosed at 25 mg/kg, administered perorally expressed as percent rise in heart rate after 6 h; NS is not significant; type: functional, organism-based; set-up: dose 25 mg/kg; in short: as §1
[14] = system: Rattus norvegicus; assay: Antihypertensive activity in DOCA/saline rat dosed at 50 mg/kg, administered perorally expressed as percent rise in heart rate after 6 h; type: functional; details: route oral; in short: as §1
[15] = system: Rattus norvegicus; assay: Antihypertensive activity in DOCA/saline rat dosed at 50 mg/kg, po administered perorally expressed as percent rise in heart rate after 2 h; type: functional; in short: as §1
[16] = system: Rattus norvegicus; assay: Antihypertensive activity in DOCA/saline rat dosed at 25 mg/kg, administered perorally expressed as percent fall in blood pressure after 2 h; type: functional; details: route oral; in short: as §1
[17] = system: Rattus norvegicus; assay: Antihypertensive activity in DOCA/saline rat dosed at 25 mg/kg, po administered perorally expressed as percent rise in heart rate after 6 h; NS is not significant; type: functional, organism-based; set-up: dose 25 mg/kg; in short: as §1
[18] = system: Rattus norvegicus; assay: as §2; type: functional, organism-based; set-up: dose 50 mg/kg; in short: as §1; remark: listed apart in the source
[19] = system: Rattus norvegicus; assay: Antihypertensive activity in DOCA/saline rat dosed at 50 mg/kg, administered perorally expressed as percent rise in heart rate after 6 h; NS is not significant,; type: functional, organism-based; set-up: dose 50 mg/kg; in short: as §1
[20] = system: Rattus norvegicus; assay: Antihypertensive activity in DOCA/saline rat dosed at 50 mg/kg administered perorally expressed as percent rise in heart rate after 2 h; NS is not significant; type: functional, organism-based; set-up: dose 50 mg/kg; in short: as §1

| Structure (SMILES) | Decrease in blood pressure [1] | Decrease in blood pressure [2] | Rise HR [3] | Rise HR [4] | Decrease in blood pressure [5] [%] | Decrease in blood pressure [8] [%] | further results |
| --- | --- | --- | --- | --- | --- | --- | --- |
| CN([C@@H]1CCN2CCc3ccccc3[C@@H]2C1)S(C)(=O)=O | inactive | inactive | inactive | inactive |  |  |  |
| COc1cc2c(cc1OC)[C@@H]1C[C@H](NS(N)(=O)=O)CCN1CC2.Cl |  | inactive | inactive | inactive | 22 |  |  |
| O=S(=O)(N[C@@H]1CCN2CCc3ccccc3[C@@H]2C1)c1ccccc1 | inactive | inactive | inactive | inactive |  |  |  |
| NNc1nncc2ccccc12 |  |  |  |  |  |  | Decrease in blood pressure [6]: inactive; Rise HR [7]: inactive |
| CCCS(=O)(=O)N[C@@H]1CCN2CCc3ccccc3[C@@H]2C1.Cl |  |  |  | inactive | 28 | 46 | Rise HR [9]: 14% |
| O=S(=O)(Nc1ccccc1)N[C@@H]1CCN2CCc3ccccc3[C@@H]2C1 | inactive | inactive | inactive | inactive |  |  |  |
| CCCS(=O)(=O)N(C)[C@@H]1CCN2CCc3ccccc3[C@@H]2C1.Cl |  | inactive |  |  | 38 |  | Decrease in blood pressure [10]: inactive; Decrease in blood pressure [11]: inactive; Rise HR [12]: inactive; Rise HR [13]: inactive; Rise HR [14]: 21%; Rise HR [15]: 15% |
| Cl.O=S(=O)(N[C@H]1CCN2CCc3ccccc3[C@@H]2C1)c1ccccc1 | inactive |  | inactive | inactive |  | 18 |  |
| COc1cc2c(cc1OC)[C@@H]1C[C@H](NS(C)(=O)=O)CCN1CC2.Cl |  |  |  | inactive | 44 | 35 | Rise HR [9]: 16% |
| CCS(=O)(=O)N[C@@H]1CCN2CCc3ccccc3[C@@H]2C1.Cl |  |  | inactive |  |  | 43 | Decrease in blood pressure [10]: inactive; Decrease in blood pressure [16]: 42%; Decrease in blood pressure ([5]; 50 mg/kg): 56% and 37%; Rise HR [12]: inactive; Rise HR [17]: inactive; Rise HR [18]: inactive; Rise HR [14]: 22%; Rise HR [19]: inactive |
| CS(=O)(=O)N[C@H]1CCN2CCc3ccccc3[C@@H]2C1 | inactive | inactive |  |  |  |  | Rise HR [20]: inactive; Rise HR [19]: inactive |
